# Laboratory results taken from ChEMBL document CHEMBL1129435, “Acyclic nucleotide analogs derived from 8-azapurines: synthesis and antiviral activity” (J Med Chem, 1996).
# Experiments:
# [1] = test system: Vaccinia virus; assay: Antiviral activity against vaccinia virus (VV) in E6SM cell culture; assay type: functional, organism-based; conditions: Orthopoxvirus vaccinia
# [2] = test system: Human immunodeficiency virus 1; assay: Inhibition of human immunodeficiency virus-1 (HIV-1) induced cytopathicity in human MT-4 cells; assay type: functional, organism-based; conditions: Human immunodeficiency virus 1, MT4
# Procedure, shortened: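 MT-4 cells (~4 × 10⁵ cells/mL) were infected with HIV-1(IIIB) at 100 CCID50 per µL. Infected cells were seeded into wells containing compound dilutions and incubated 5 days at 37 °C. Viable cells were then counted by trypan blue exclusion in a blood cell counting chamber.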
# [3] = test system: Human alphaherpesvirus 2; assay: Antiviral activity in herpes simple virus-2 (HSV-2) Lyons strain in E6SM cell culture; assay type: functional, organism-based; conditions: Human alphaherpesvirus 2, E6SM
# Procedure, shortened: (§1)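 Confluent cell monolayers in microtiter trays were inoculated with 100 CCID50 of virus. After 1 h adsorption the residual virus was removed. Cells were then incubated with serial compound concentrations (400, 200, 100, ... µg/mL). Cytopathicity was scored once it was complete in untreated infected controls. The value is the 50% inhibitory concentration, or the concentration reducing plaque formation by 50%, in µg/mL.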
# [4] = test system: Cytomegalovirus; assay: Antiviral activity against cytomegalovirus (CMV) Davis strain in HEL cell culture; assay type: functional, organism-based; conditions: Human betaherpesvirus 5, HEL; procedure, shortened: as §1
# [5] = test system: Human alphaherpesvirus 3; assay: Antiviral activity in TK+ varicella zoster virus (VZV) OKA strain in HEL cell culture; assay type: functional, organism-based; conditions: Human alphaherpesvirus 3, HEL
# [6] = test system: Human alphaherpesvirus 3; assay: Antiviral activity in TK+ varicella zoster virus (VZV) 07/1 strain in HEL cell culture; assay type: functional, organism-based; conditions: Human alphaherpesvirus 3, HEL
# [7] = test system: Human alphaherpesvirus 1; assay: Antiviral activity against thymidine kinase deficient herpes simplex virus-1 HSV-1 TK- B2006 strain in E6SM cell culture; assay type: functional, organism-based; conditions: Human alphaherpesvirus 1, E6SM; procedure, shortened: as §1
# [8] = test system: Human immunodeficiency virus 1; assay: Inhibition of human immunodeficiency virus-1 (HIV-1) induced cytopathicity in CEM cells; assay type: functional, organism-based; conditions: Human immunodeficiency virus 1, CCRF-CEM
# Procedure, shortened: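 CEM cells (~3 × 10⁵ cells/mL) were infected with HIV-1(IIIB) at 100 CCID50 per µL. Infected cells were plated with compound dilutions and incubated 4 days at 37 °C. Giant cell formation was then examined microscopically.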
# [9] = test system: Human immunodeficiency virus 2; assay: Inhibition of human immunodeficiency virus-2 (HIV-2) induced cytopathicity in CEM cells; assay type: functional, organism-based; conditions: Human immunodeficiency virus 2, CCRF-CEM
# [10] = test system: Human alphaherpesvirus 3; assay: Antiviral activity in TK+ varicella zoster virus (VZV) YS strain in HEL cell culture; assay type: functional, organism-based; conditions: Human alphaherpesvirus 3, HEL
# [11] = Antiviral activity against herpes simplex virus-1 KOS in E6SM cell culture; assay type: functional, cell-based; conditions: Human alphaherpesvirus 1, E6SM; procedure, shortened: as §1
# [12] = test system: Moloney murine sarcoma virus; assay: Compound was tested for anti-retroviral activity against moloney murine sarcoma virus (MSV) in murine C3H/3T3 embryo fibroblast cell culture; assay type: functional, organism-based
# Procedure, shortened: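 C3H/3T3 fibroblasts were seeded at 5 × 10⁵ cells/mL. After 24 h they were infected with 80 focus-forming units of MSV for 90-120 min at 37 °C; the virus came from tumours induced by intramuscular inoculation of 3-day-old NMRI mice. The medium was then replaced with fresh medium containing various compound concentrations. Transformation was scored microscopically after 6 days.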
# [13] = Antiviral activity against thymidine kinase deficient herpes simplex virus-1 HSV-1 TK- VMW-1837 strain in E6SM cell culture; assay type: functional, cell-based; conditions: Human alphaherpesvirus 1, E6SM; procedure, shortened: as §1
# [14] = test system: Human betaherpesvirus 5; assay: Antiviral activity against cytomegalovirus (CMV) AD169 strain in HEL cell culture; assay type: functional, organism-based; conditions: Human betaherpesvirus 5, HEL; procedure, shortened: as §1
Structure (SMILES),IC50 [1],IC50 [2],IC50 [3],IC50 [4],IC50 [5],IC50 [6],IC50 [7],IC50 [8],IC50 [9],IC50 [10],IC50 [11],IC50 [12],IC50 [13],IC50 [14]
C[C@H](Cn1nnc2c(N)nc(N)nc21)OCP(=O)(O)O,> 400 µg/mL,44.4 µg/mL,300 µg/mL,> 50 µg/mL,> 50 µg/mL,> 50 µg/mL,300 µg/mL,30 µg/mL,40 µg/mL,> 50 µg/mL,300 µg/mL,1.58 µg/mL,300 µg/mL,> 50 µg/mL
Cc1cn([C@H]2C[C@H](N=[N+]=[N-])[C@@H](CO)O2)c(=O)[nH]c1=O [ZIDOVUDINE],,,,,,,,0.005 µg/mL,0.008 µg/mL,,,0.02 µg/mL,,
C[C@H](Cn1nc2nc(N)nc(O)c2n1)OCP(=O)(O)O,> 400 µg/mL,20 µg/mL,> 400 µg/mL,> 50 µg/mL,> 20 µg/mL,,> 400 µg/mL,20 µg/mL,20 µg/mL,> 20 µg/mL,> 100 µg/mL,> 40 µg/mL,> 400 µg/mL,> 50 µg/mL
Nc1nc(O)c2nn(CCOCP(=O)(O)O)nc2n1,150 µg/mL,> 100 µg/mL,> 300 µg/mL,> 40 µg/mL,40 µg/mL,> 40 µg/mL,> 400 µg/mL,> 100 µg/mL,> 100 µg/mL,40 µg/mL,> 400 µg/mL,> 40 µg/mL,> 300 µg/mL,> 100 µg/mL
Nc1nc(N)c2nnn(C[C@@H](CF)OCP(=O)(O)O)c2n1,> 400 µg/mL,,,> 50 µg/mL,> 50 µg/mL,> 50 µg/mL,> 400 µg/mL,50 µg/mL,50 µg/mL,> 50 µg/mL,> 400 µg/mL,14.9 µg/mL,> 400 µg/mL,> 50 µg/mL
Nc1nc(N)c2nn(C[C@@H](CF)OCP(=O)(O)O)nc2n1,> 400 µg/mL,,,> 50 µg/mL,> 50 µg/mL,> 50 µg/mL,> 400 µg/mL,> 100 µg/mL,> 100 µg/mL,> 50 µg/mL,> 400 µg/mL,> 200 µg/mL,> 400 µg/mL,> 50 µg/mL
Nc1ncnc2nn(CCOCP(=O)(O)O)nc12,> 400 µg/mL,> 100 µg/mL,> 400 µg/mL,> 100 µg/mL,> 100 µg/mL,> 100 µg/mL,> 400 µg/mL,,,> 100 µg/mL,> 400 µg/mL,> 100 µg/mL,> 400 µg/mL,> 100 µg/mL
Nc1ncnc2nn(C[C@H](O)CO)nc12,,,,,> 40 µg/mL,,,> 100 µg/mL,> 100 µg/mL,,> 200 µg/mL,> 100 µg/mL,,> 100 µg/mL
Nc1ncnc2c1nnn2C[C@H](O)CO,,,,,> 40 µg/mL,> 40 µg/mL,,> 100 µg/mL,> 100 µg/mL,> 40 µg/mL,> 200 µg/mL,> 100 µg/mL,,> 100 µg/mL
Nc1ncnc2nn(C[C@@H](CF)OCP(=O)(O)O)nc12,> 40 µg/mL,15 µg/mL,,> 400 µg/mL,> 10 µg/mL,> 10 µg/mL,> 40 µg/mL,,,> 10 µg/mL,> 40 µg/mL,13.1 µg/mL,,> 400 µg/mL
C[C@H](Cn1nc2ncnc(N)c2n1)OCP(=O)(O)O,> 400 µg/mL,> 100 µg/mL,100 µg/mL,> 40 µg/mL,10 µg/mL,5 µg/mL,150 µg/mL,> 100 µg/mL,> 100 µg/mL,5 µg/mL,150 µg/mL,2.9 µg/mL,100 µg/mL,> 40 µg/mL
Nc1nc2c(ncn2COCCO)c(=O)[nH]1 [ACYCLOVIR],,,,,,,,,,,0.015 µg/mL,,,13 µg/mL
CC(C)OP(=O)(CO[C@H](CO)Cn1nc2ncnc(N)c2n1)OC(C)C,> 400 µg/mL,,> 400 µg/mL,> 50 µg/mL,> 50 µg/mL,,> 400 µg/mL,,,> 50 µg/mL,> 400 µg/mL,,> 400 µg/mL,> 50 µg/mL
Nc1nc(N)c2nnn(C[C@H](O)CO)c2n1,,,,,> 50 µg/mL,> 50 µg/mL,,> 100 µg/mL,> 100 µg/mL,> 50 µg/mL,> 100 µg/mL,> 40 µg/mL,,> 50 µg/mL
Nc1ncnc2nn(C[C@@H](CO)OCP(=O)(O)O)nc12,> 400 µg/mL,> 100 µg/mL,> 400 µg/mL,> 200 µg/mL,> 100 µg/mL,> 100 µg/mL,150 µg/mL,,,> 100 µg/mL,> 400 µg/mL,> 100 µg/mL,> 400 µg/mL,> 200 µg/mL
Nc1nc(N)c2nnn(CCOCP(=O)(O)O)c2n1,> 400 µg/mL,45.8 µg/mL,150 µg/mL,> 40 µg/mL,> 40 µg/mL,> 40 µg/mL,150 µg/mL,,,> 40 µg/mL,70 µg/mL,0.75 µg/mL,150 µg/mL,> 40 µg/mL
Nc1ncnc2c1nnn2C[C@@H](CF)OCP(=O)(O)O,> 400 µg/mL,,> 400 µg/mL,> 40 µg/mL,> 40 µg/mL,> 40 µg/mL,> 400 µg/mL,> 100 µg/mL,> 100 µg/mL,> 40 µg/mL,> 400 µg/mL,> 200 µg/mL,> 400 µg/mL,> 40 µg/mL
Nc1ncnc2c1nnn2CCOCP(=O)(O)O,> 400 µg/mL,> 100 µg/mL,> 200 µg/mL,> 100 µg/mL,> 100 µg/mL,> 100 µg/mL,> 200 µg/mL,,,> 100 µg/mL,> 200 µg/mL,12.1 µg/mL,> 200 µg/mL,> 100 µg/mL
